According to ChEMBL document CHEMBL3870302, “Computer-aided identification, synthesis and evaluation of substituted thienopyrimidines as novel inhibitors of HCV replication” (Eur J Med Chem, 2016):
pEC50, pIC50: −log10 of the molar value.

Tests used:
[1] = Cytotoxicity against human HuH5.2 cells assessed as reduction in metabolic activity after 72 hrs by MTS assay; format: toxicity, cell-based, Huh-5-2; conditions: HuH5.2 cells
Method in brief: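 Run in parallel with the replicon assay: Huh 5-2 replicon cells, 6 500 cells/well, compound series for 72 h at 37 °C, 5% CO2. Medium then replaced with 5% MTS in phenol red-free medium for 1.5 h. Absorbance at 498 nm expressed as % untreated cells; CC50 from dose-response curve as 50% reduction in metabolic activity, mean of ≥2 experiments.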

[2] = Selectivity index, ratio of CC50 for human HuH5.2 cells to EC50 for hepatitis C virus genotype 1b infected in human HuH5.2 cells; format: toxicity, cell-based; conditions: HuH5.2 cells, read-out: Ratio CC50/EC50
Method in brief: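 Ratio of CC50 (MTS metabolic read-out, 72 h) to EC50 (replicon luciferase read-out, 72 h), both measured in parallel on Huh 5-2 genotype 1b replicon cells.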

Hepatitis C virus = assay: Antiviral activity against Hepatitis C virus genotype 1b infected in human HuH5.2 cells after 72 hrs by luciferase reporter gene assay; format: functional, cell-based, Hepacivirus hominis
Method in brief: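 Huh 5-2 cells with genotype 1b I389luc-ubi-neo/NS3-3'/5.1 subgenomic replicon, seeded 6 500 cells/well in DMEM/10% FCS without Geneticin, overnight 37 °C. Compound (DMSO stock diluted in medium) in 1:5 four-step or 1:2 eight-step series, 72 h. Cells PBS-washed, lysed 5 min, luciferase luminescence read, converted to % untreated control; EC50 from dose-response curve, mean of ≥2 independent experiments.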

[3] = Inhibition of Hepatitis C virus genotype 1b (con1) full length C-terminal His-tagged NS3 helicase expressed in Escherichia coli Rosette(DE3) assessed as inhibition of 5'-Cy5/3'-IAbRQ-labeled DNA unwinding activity by molecular beacon assay; design: species or system Hepatitis C virus (isolate Con1)
Method in brief: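 Molecular beacon unwinding assay: 25 mM MOPS pH 6.5, 1.25 mM MgCl2, 5% DMSO, 5 µg/ml BSA, 0.01% Tween20, 0.05 mM DTT, 5 nM fluorescent DNA substrate, 12.5 nM NS3h, 1 mM ATP.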

[4] = Hepatitis C virus, genotype 1b, Huh-5-2, 72 h

SMILES | CC50 at 72 h [1] | selectivity ratio [2] | pEC50 (Hepatitis C virus; [4]) | EC90 (Hepatitis C virus; [4]) | pIC50 [3] | pEC50 (Hepatitis C virus) | EC90 (Hepatitis C virus)
NNc1ncnc2sc3c(c12)CCCC3 | 247 µM | 10.7 | 4.64 | 47.4 µM |  |  | 
Cc1c(Cl)sc2ncnc(NNC(=O)c3ccccn3)c12 | > 9.38 µM | > 106 | 7.06 | 0.286 µM | < 3.00 |  | 
C/C(=N\Nc1ncnc2sc3c(c12)CCCC3)c1cccc(O)c1 | > 443 µM | > 1.1 | 3.39 | > 443 µM |  |  | 
O=C(NNc1ncnc2sc3c(c12)CCCC3)c1cccnc1 | > 307 µM | > 2.4 | 3.89 | > 307 µM |  |  | 
C/C(=N\Nc1ncnc2sc3ccccc3c12)c1nc2ccccc2[nH]1 | 19.1 µM | 17.4 | 5.96 | 3.25 µM | < 3.00 |  | 
CCc1sc2ncnc(N/N=C(/C)c3cc(O)ccc3O)c2c1C | > 292 µM | > 364 | 6.10 | 1.62 µM | < 3.00 |  | 
O=C(NNc1ncnc2sccc12)c1ccccc1O | > 349 µM | > 27 | 4.92 | > 38.8 µM |  |  | 
C/C(=N\Nc1ncnc2sc3c(c12)CCC3)c1cc(O)ccc1O | > 367 µM | > 20.6 | 4.75 | 17.6 µM |  |  | 
c1ccc2c(Nc3ncnc4sc5c(c34)CCCC5)cccc2c1 | 281 µM | 8.7 | 4.49 | > 33.5 µM | < 3.00 |  | 
O=C(NNc1ncnc2sc3c(c12)CCCC3)c1ccco1 | 230 µM | 1.2 | 3.70 |  |  |  | 
C/C(=N/Nc1ncnc2sc(C)c(C)c12)c1cc(O)ccc1O | > 305 µM | > 193 | 5.80 | 4.65 µM | < 3.00 |  | 
C/C(=N\Nc1ncnc2sc3ccccc3c12)c1cnccn1 | 1.99 µM | 6.4 | 6.38 | 0.858 µM |  |  | 
C/C(=N/Nc1ncnc2sccc12)c1cc(O)ccc1O | 226 µM | 81 | 5.55 | 4.55 µM | 3.64 |  | 
O=C(NNc1ncnc2sc3ccccc3c12)c1cc(O)ccc1O | 46.5 µM | 68.3 | 6.17 | 2.14 µM | < 3.00 |  | 
O=C(NNc1ncnc2sc3c(c12)CCC3)c1ccccn1 | 6.61 µM | 8.9 | 6.13 | 1.94 µM | < 3.00 |  | 
O=C(NNc1ncnc2sc3c(c12)CCCC3)c1cc(O)ccc1O | 99.9 µM | 199 | 6.30 | 0.945 µM | < 3.00 |  | 
C/C(=N\Nc1ncnc2sc3c(c12)CCCC3)c1ccccc1 | 53.4 µM | 1.6 | 4.47 | > 310 µM |  |  | 
COc1ccc(OC)c(/C(C)=N/Nc2ncnc3sc4c(c23)CCCC4)c1 | 98.5 µM | 1.8 | 4.27 |  |  |  | 
O=C(NNc1ncnc2sc3c(c12)CCCC3)c1cccc(O)c1 | > 294 µM | > 1.4 | 3.68 | > 220 µM |  |  | 

SMILES | CC50 at 72 h [1] | selectivity ratio [2] | pEC50 (Hepatitis C virus; [4]) | EC90 (Hepatitis C virus; [4]) | pIC50 [3] | pEC50 (Hepatitis C virus) | EC90 (Hepatitis C virus)
C/C(=N\Nc1ncnc2sc3c(c12)CCCC3)c1nc2ccccc2[nH]1 | 37.3 µM | 15.4 | 5.62 | 7.06 µM | < 3.00 |  | 
O=C(NNc1ncnc2sc3c(c12)CCC3)c1nc2ccccc2[nH]1 | 7.46 µM | 11.6 | 6.23 | 1.11 µM | < 3.00 |  | 
C/C(=N/Nc1ncnc2sc(Cl)c(C)c12)c1cnccn1 | 3.13 µM | 53.9 | 7.24 | 0.289 µM | < 3.00 |  | 
O=C(NNc1ncnc2sc3c(c12)CCCC3)c1ccccn1 | 7.75 µM | 5.27 | 5.83 | 0.819 µM | < 3.00 |  | 
C/C(=N\Nc1ncnc2sc3c(c12)CCCC3)c1cccnc1 | > 309 µM | > 3.9 | 4.10 | > 103 µM |  |  | 
C/C(=N\Nc1ncnc2sc3c(c12)CCCC3)c1ccccn1 | 7.59 µM | 6.9 | 5.96 | 3.48 µM |  |  | 
Cc1c(Cl)sc2ncnc(NNC(=O)c3ccccc3O)c12 | > 8.96 µM | > 56.1 | 6.80 |  | 3.51 |  | 
O=C(NNc1ncnc2sc3c(c12)CCCC3)c1nc2ccccc2[nH]1 | 3.14 µM | 18.5 | 6.77 | 0.679 µM | < 3.00 |  | 
COc1cccc(C2=Nn3c(CN4CCC(C)CC4)nnc3SC2)c1 | > 139 µM | > 1.1 | 3.89 | > 139 µM |  |  | 
C/C(=N\Nc1ncnc2sc3c(c12)CCCC3)c1cc(Cl)ccc1Cl | > 256 µM | > 27.2 | 5.03 | 55.1 µM |  |  | 
O=C(NNc1ncnc2sc3c(c12)CCCC3)c1ccc2ccccc2n1 | 40.4 µM | 2.4 | 4.78 |  | < 3.00 |  | 
C/C(=N\Nc1ncnc2sc3c(c12)CCCC3)c1ccc2ccccc2n1 | 7.23 µM | > 10.4 | > 6.16 |  | < 3.00 |  | 
O=C(NNc1ncnc2sc3c(c12)CCCC3)c1cnccn1 | 10.6 µM | 8.21 | 5.89 | 3.75 µM | < 3.00 |  | 
Cc1sc2ncnc(NNC(=O)c3cnccn3)c2c1C | 1.67 µM | 43.3 | 7.41 | 0.319 µM | < 3.00 |  | 
C/C(=N\Nc1nc(C)nc2sc3c(c12)CCCC3)c1cnccn1 | > 3 µM | > 42.7 | 7.16 | 0.24 µM | < 3.00 |  | 
O=C(NNc1ncnc2sc3c(c12)CCCC3)c1ccc[nH]1 | 160 µM | 1.1 | 3.83 |  |  |  | 
Cc1nc(NNC(=O)c2ccccc2O)c2c3c(sc2n1)CCCC3 | 25 µM | 19.8 | 5.90 | 3.07 µM | < 3.00 |  | 
C/C(=N/Nc1ncnc2sccc12)c1ccccc1O | 80.5 µM | 17.2 | 5.33 | > 10.6 µM | < 3.00 |  | 
C/C(=N\Nc1ncnc2sc3c(c12)CCCC3)c1cc(O)ccc1O (stereo in doubt; form 2) | > 282 µM | > 128 |  |  |  | > 5.66 | 135 µM
